In series [1] the target is T1, Protein-glutamine gamma-glutamyltransferase 2 (Mus musculus) (UniProt P21981).
T1 sequence (whole entry): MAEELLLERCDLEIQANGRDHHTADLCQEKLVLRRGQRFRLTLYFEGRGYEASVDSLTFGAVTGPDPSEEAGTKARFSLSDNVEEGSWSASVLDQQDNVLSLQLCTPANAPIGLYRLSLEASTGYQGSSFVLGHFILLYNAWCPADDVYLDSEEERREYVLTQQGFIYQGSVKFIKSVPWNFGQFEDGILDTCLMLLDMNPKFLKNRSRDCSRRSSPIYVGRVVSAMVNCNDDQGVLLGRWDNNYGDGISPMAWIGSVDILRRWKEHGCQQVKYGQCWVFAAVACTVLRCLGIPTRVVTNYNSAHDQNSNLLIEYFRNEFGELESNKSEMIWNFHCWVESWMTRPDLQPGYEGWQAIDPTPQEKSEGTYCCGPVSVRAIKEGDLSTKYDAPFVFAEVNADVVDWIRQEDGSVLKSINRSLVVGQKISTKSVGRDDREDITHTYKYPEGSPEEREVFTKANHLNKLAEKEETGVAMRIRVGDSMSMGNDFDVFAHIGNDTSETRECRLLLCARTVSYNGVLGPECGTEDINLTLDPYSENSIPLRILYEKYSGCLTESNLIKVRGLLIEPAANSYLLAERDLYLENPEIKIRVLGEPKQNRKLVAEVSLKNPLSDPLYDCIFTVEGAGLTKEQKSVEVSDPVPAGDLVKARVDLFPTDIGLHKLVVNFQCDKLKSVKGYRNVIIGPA
The experiment in a line: Inhibition of mouse transglutaminase 2 using ((benzyloxy)carbony l)-L-glutaminylglycine peptide substrate assessed as Kinh/Ki ratio by GDH coupled assay. The method in brief:
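Human TG2 (V224G variant) or codon-optimized murine TG2, E. coli-expressed, final ~0.34 and 0.22 μM respectively. Buffer: 200 mM MOPS pH 7.2, 5 mM CaCl2, 10 mM α-ketoglutarate, 300 μM NADH, 36 U/mL bovine GDH. Z-Gln-Gly at 10/20 mM. Inhibitors typically at 100/33.3/11.1/3.7 μM, 1% DMSO, added after ≥5 min pre-equilibration. A340 progress curves fitted to exponential decay; kinh/Ki from irreversible inhibition model.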

Series [2] is described as follows: Plasma concentration in CD-1 mouse at 50 mg/kg, po after 20 mins. The arrangement: dose 50 mg/kg, route oral. It is filed as ADME, organism-based. The method in brief:
(§1)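 Male CD-1 mice (6−8 weeks, cohorts of five) fasted ~6 h, then gavaged (10 μL/g) with inhibitor mixtures at 50 mg/kg each compound. Vehicle: 25 mg/mL per compound in 1 M HCl/10% Tween-80/25% ethanol, diluted 5-fold into 0.94% methylcellulose in 250 mM trisodium citrate. Blood sampled at 5, 20 (saphenous) and 60 min (cardiac). Plasma quantified by LC-MS (ESI-QTOF) against standard curves.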

The target in series [3] is T2, Protein-glutamine gamma-glutamyltransferase K (Homo sapiens) (UniProt P22735).
T2 sequence (whole entry): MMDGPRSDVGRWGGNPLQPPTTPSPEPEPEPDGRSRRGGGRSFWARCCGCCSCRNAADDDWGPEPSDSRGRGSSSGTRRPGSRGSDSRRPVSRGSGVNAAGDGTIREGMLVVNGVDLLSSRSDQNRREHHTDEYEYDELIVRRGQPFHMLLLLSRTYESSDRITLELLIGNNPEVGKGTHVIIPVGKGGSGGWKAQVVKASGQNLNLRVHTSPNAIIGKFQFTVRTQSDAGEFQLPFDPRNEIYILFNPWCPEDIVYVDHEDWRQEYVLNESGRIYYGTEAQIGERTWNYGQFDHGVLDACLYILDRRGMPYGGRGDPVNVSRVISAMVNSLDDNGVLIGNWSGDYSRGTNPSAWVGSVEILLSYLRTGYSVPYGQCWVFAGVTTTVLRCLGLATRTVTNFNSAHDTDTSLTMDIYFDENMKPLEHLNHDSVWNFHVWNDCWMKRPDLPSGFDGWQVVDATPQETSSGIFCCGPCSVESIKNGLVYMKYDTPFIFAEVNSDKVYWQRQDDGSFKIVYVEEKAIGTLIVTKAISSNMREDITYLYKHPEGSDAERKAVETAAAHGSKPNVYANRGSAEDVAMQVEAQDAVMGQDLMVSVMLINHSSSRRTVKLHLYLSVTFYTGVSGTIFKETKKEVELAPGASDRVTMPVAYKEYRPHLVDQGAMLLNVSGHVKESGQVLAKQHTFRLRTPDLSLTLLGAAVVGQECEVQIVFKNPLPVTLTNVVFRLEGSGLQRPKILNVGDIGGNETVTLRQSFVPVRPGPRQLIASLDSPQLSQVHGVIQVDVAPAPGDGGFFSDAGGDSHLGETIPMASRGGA
The experiment in a line: Inhibition of human transglutaminase 1 using ((benzyloxy)carbonyl)-L-glutaminyl-L-serine peptide substrate assessed as Kinh/Ki ratio by GDH coupled assay. The method in brief:
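Recombinant His-tagged human TG1 from E. coli Rosetta 2 pLysS, final ~0.37 μM, in 200 mM MOPS pH 7.2, 5 mM CaCl2, 10 mM α-ketoglutarate, 300 μM NADH, 36 U/mL GDH. Z-Gln-Ser at 20/40 mM. Inhibitors typically at 100/33.3/11.1/3.7 μM (1% DMSO), added after ≥5 min enzyme pre-equilibration. NADH loss read at 340 nm; progress curves fitted to exponential decay, kinh/Ki from irreversible model.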

Series [4] can be described thus: Plasma concentration in CD-1 mouse at 50 mg/kg, po after 5 mins. It is filed as ADME, organism-based. Also noted: dose 50 mg/kg, route oral. The gist of the method:
as §1

For `O=C(NC[C@@H]1CC(Br)=NO1)[C@@H]1CCCN1C(=O)OCc1cnc2ccccc2c1`, the Ratio worked out at 0.5 in series [1] and 13.2 in series [3]. For the same compound, the concentration at 20 min in series [2] worked out at 1200 ng/mL. This compound also registered a concentration at 5 min in series [4] of 2100 ng/mL.
Turning to `O=C(N[C@@H]1C[C@@H](C(=O)NC[C@@H]2CC(Br)=NO2)N(C(=O)OCc2cnc3ccccc3c2)C1)c1cccnc1`, the Ratio in series [1] came to 0.68; in series [3], 20.
For the compound `O=C(NC[C@@H]1CC(Br)=NO1)[C@@H]1C[C@H](F)CN1C(=O)OCc1cnc2ccccc2c1`, the Ratio in series [1] amounted to 0.43; in series [3] it was 6. Also, in series [2], the concentration at 20 min amounted to 2100 ng/mL. Further, in series [4], the concentration at 5 min worked out at 2900 ng/mL.
On to `O=C(NC[C@@H]1CC(Br)=NO1)[C@@H]1C[C@@H](c2ccccc2)CN1C(=O)OCc1cnc2ccccc2c1`, for which the Ratio in series [1] stood at 1.5; in series [3], 66.3.
The like results for `O=C(NC[C@@H]1CC(Br)=NO1)[C@@H]1C[C@@H](c2ccc(O)cc2)CN1C(=O)OCc1cnc2ccccc2c1` were, in that order, 1.4 and 90.7.
The like results for `O=C(N[C@@H]1C[C@@H](C(=O)NC[C@@H]2CC(Br)=NO2)N(C(=O)OCc2cnc3ccccc3c2)C1)c1ccc(O)cc1` were, in that order, 1.3 and 31.3.
For `O=C(NC[C@@H]1CC(Br)=NO1)[C@@H]1C[C@@H](OCc2ccccc2)CN1C(=O)OCc1cnc2ccccc2c1` the same measures were 0.5 and 5.8.
`O=C(NC[C@@H]1CC(Br)=NO1)[C@@H]1C[C@@H](O)CN1C(=O)OCc1cnc2ccccc2c1`: the Ratio in series [1] is 0.5; in series [3], 4.8.
